Experiments:
CYP1A2 = target: T1, CYP1A2 (Homo sapiens, UniProt P05177); assay: Inhibition of CYP1A2 (unknown origin) assessed as residual activity; type: ADME
T1 sequence (P05177 whole entry): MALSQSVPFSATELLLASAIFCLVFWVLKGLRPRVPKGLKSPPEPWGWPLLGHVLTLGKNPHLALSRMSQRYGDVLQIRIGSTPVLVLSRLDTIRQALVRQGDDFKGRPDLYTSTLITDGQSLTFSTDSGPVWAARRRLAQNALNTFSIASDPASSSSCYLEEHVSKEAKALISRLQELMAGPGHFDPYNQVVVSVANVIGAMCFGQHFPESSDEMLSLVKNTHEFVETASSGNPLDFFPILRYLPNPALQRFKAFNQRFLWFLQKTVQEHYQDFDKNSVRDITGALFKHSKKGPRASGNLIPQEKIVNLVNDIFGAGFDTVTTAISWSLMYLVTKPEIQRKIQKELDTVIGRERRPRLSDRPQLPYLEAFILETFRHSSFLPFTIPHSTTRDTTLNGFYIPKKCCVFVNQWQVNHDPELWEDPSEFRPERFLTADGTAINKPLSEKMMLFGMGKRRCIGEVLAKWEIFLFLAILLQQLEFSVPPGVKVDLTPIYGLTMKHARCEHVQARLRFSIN

[1] = target: T2, Nuclear factor erythroid 2-related factor 2 (Homo sapiens, UniProt Q16236); assay: Activation of Nrf2 (unknown origin) expressed in human U2OS cells co-expressing Keap1 assessed as increase in Nrf2 nuclear translocation incubated for 6 hrs under dark condition by pathhunter assay; type: cell-based
T2 sequence (Q16236 whole entry): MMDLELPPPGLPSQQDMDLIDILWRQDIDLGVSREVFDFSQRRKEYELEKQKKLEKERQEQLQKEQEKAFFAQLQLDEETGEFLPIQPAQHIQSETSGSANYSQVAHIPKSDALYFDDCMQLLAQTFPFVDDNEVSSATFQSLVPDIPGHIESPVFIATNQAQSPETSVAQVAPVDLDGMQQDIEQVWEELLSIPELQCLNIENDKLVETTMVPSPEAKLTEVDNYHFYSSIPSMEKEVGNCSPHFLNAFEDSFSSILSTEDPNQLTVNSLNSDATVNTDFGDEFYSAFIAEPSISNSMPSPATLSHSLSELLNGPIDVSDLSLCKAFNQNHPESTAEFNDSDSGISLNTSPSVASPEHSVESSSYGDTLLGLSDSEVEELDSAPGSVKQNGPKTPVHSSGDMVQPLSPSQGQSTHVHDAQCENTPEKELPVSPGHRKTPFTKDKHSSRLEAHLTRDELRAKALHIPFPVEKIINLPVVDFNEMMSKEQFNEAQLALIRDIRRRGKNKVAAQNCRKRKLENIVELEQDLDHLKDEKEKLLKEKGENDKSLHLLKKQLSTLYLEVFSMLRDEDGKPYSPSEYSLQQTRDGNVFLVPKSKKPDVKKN

[2] = target: T3, Nuclear factor erythroid 2-related factor 2 (Mus musculus) (UniProt Q60795); assay: Activation of Nrf2 in mouse BV-2 cells assessed as increase in nuclear Nrf2 levels at 10 uM after 6 hrs by Western blot analysis relative to control; type: cell-based; settings: filed as activator
T3 sequence (whole entry): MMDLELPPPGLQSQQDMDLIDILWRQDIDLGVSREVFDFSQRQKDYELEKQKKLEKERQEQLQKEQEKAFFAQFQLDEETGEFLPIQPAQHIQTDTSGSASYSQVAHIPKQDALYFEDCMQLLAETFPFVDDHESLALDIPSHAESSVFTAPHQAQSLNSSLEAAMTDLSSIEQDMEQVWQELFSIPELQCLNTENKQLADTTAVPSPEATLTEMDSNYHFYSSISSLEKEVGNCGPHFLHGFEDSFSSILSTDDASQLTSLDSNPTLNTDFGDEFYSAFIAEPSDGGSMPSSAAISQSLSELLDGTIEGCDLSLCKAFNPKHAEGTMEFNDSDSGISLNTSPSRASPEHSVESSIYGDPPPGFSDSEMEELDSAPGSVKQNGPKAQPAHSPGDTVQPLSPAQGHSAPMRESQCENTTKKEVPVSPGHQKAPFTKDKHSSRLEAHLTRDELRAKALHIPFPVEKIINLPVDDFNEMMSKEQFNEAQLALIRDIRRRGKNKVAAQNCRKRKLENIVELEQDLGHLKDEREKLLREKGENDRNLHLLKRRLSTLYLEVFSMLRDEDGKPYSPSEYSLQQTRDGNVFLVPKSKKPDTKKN

BV-2 [3] = assay: Antiinflammatory activity in mouse BV-2 cells assessed as inhibition of LPS-induced TNFalpha production preincubated for 6 hrs followed by LPS stimulation and measured after 24 hrs by ELISA; type: functional, cell-based; settings: dose 0.02-2 µM, time 30.0 hrs
Summary of the method: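 BV-2 cells seeded in 12-well plates and pretreated 6 h with compound at […]. LPS then added for 24 h. TNF-α and IL-6 released into the medium quantified by ELISA. Mean ± SEM, n = 3, three separate experiments.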

BV-2 [4] = assay: Antiinflammatory activity in mouse BV-2 cells assessed as inhibition of LPS-induced nitric oxide production preincubated for 6 hrs followed by LPS stimulation and measured after 24 hrs by griess assay; type: functional, cell-based; settings: dose 0.01-3 µM, time 30.0 hrs
Summary of the method: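 Nitrite in medium read by Griess reaction. BV-2 cells pretreated 6 h across a dose range, then given LPS for 24 h. Medium treated with 1% sulfanilamide in 5% phosphoric acid, then 0.1% N-1-naphthylethylenediamine, each 5 min at RT in the dark. A540 read and converted against a nitrite standard curve.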

[5] = target: T3, Nuclear factor erythroid 2-related factor 2 (Mus musculus); assay: Activation of Nrf2 in mouse BV-2 cells assessed as increase in nuclear Nrf2 levels after 6 hrs by Western blot analysis; type: cell-based; settings: filed as activator, dose 0.02-10 µM
[6] = Stability in human microsomes assessed as parent compound remaining after 30 mins; type: ADME, Microsome; settings: read-out: Stabilty
[7] = target: T3, Nuclear factor erythroid 2-related factor 2 (Mus musculus); assay: Activation of Nrf2 in mouse BV-2 cells assessed as increase in Gclm mRNA expression after 6 hrs by RT-qPCR analysis; type: cell-based; settings: filed as activator, dose 0.03-1 µM
Summary of the method: (§1)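 BV-2 cells exposed to a range of concentrations for 6 h. Ho1, Gclc, Gclm and Sod1 mRNA quantified by RT-qPCR and expressed relative to vehicle-treated control. Mean ± SEM, n = 3; Student's t-test.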

[8] = target: T3, Nuclear factor erythroid 2-related factor 2 (Mus musculus); assay: Activation of Nrf2 in mouse BV-2 cells assessed as increase in Gclc mRNA expression after 6 hrs by RT-qPCR analysis; type: cell-based; settings: filed as activator, dose 0.03-1 µM; summary of the method: as §1
[9] = Cytotoxicity against mouse BV-2 cells assessed cell viability at 1 uM measured after 6 hrs by Ez-cytox reagent based assay relative to control; settings: read-out: Activity
Summary of the method: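 BV-2 cells (1.0 × 10⁴/well) grown 24 h at 37 °C, 5% CO2, then treated 6 h at […]. Viability expressed as percent of control.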

[10] = target: Voltage-gated inwardly rectifying potassium channel KCNH2 (Homo sapiens, UniProt Q12809); assay: Inhibition of fluorescence tracer red binding to human ERG measured after 4 hrs by fluorescence polarization assay
Sequence of Voltage-gated inwardly rectifying potassium channel KCNH2 (Q12809 whole entry): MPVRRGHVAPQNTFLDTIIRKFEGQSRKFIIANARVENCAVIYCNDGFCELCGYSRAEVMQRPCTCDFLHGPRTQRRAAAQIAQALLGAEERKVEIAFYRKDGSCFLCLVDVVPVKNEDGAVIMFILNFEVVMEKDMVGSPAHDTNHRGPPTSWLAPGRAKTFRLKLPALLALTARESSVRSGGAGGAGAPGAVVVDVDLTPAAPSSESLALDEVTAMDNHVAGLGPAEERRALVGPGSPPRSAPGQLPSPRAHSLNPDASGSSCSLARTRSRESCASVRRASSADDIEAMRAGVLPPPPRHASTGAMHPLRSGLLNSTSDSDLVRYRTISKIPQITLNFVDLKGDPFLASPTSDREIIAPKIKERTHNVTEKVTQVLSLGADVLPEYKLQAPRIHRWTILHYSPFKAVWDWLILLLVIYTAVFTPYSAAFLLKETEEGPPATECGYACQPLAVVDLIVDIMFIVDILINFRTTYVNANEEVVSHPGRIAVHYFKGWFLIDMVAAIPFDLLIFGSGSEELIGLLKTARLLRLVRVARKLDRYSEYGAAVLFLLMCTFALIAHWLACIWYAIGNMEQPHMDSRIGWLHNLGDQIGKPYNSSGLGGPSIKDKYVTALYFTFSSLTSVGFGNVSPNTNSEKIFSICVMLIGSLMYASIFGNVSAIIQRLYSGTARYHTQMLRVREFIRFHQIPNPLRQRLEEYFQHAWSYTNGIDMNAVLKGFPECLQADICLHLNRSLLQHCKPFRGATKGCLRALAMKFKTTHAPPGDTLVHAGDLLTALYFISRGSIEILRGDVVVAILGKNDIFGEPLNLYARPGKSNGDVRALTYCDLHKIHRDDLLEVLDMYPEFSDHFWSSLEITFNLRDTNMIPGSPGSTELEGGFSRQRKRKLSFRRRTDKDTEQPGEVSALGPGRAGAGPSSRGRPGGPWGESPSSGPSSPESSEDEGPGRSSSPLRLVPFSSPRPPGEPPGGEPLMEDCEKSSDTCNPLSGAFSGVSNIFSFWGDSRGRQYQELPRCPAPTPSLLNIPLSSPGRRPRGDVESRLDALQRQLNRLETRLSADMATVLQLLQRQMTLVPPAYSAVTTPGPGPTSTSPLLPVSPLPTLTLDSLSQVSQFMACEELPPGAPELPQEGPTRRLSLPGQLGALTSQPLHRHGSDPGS

activity (CYP1A2): 88.4%
EC50 [1]: 26 nM
fold change (FC) [2]: 22.6
Activity [5]: Dose-dependent effect
remaining at 0.5 h [6]: 66%
Activity [7]: Dose-dependent effect
Activity [8]: Dose-dependent effect
SMILES: O=S(=O)(/C=C/c1ncccc1Cl)c1ccccc1Cl
inhibition (BV-2 [3]): Dose-dependent effect
inhibition (BV-2 [4]): Dose-dependent effect
viability at 6 h, 1 µM [9]: 98.9%
IC50 [10]: 110 µM

Reference: ChEMBL document CHEMBL4706647, “Development and optimization of halogenated vinyl sulfones as Nrf2 activators for the treatment of Parkinson's disease” (Eur J Med Chem, 2021)
